From ChEMBL document CHEMBL4689842, “EUbOPEN Chemogenomics Library wave 1” (2021)

Assays:
Type in all cases: toxicity, cell-based
[1] = test system: U2OS; test: Incucyte cell viability with U2OS; conditions: human, 10 µM, compound concentration 10 uM; further: filed as whole numbers so only -1 and 0 and 1 occur
[2] = test system: HEK-293T; test: Incucyte cell viability with HEK293T; conditions: human, 10 µM, compound concentration 10 uM; further: filed as whole numbers so only -1 and 0 and 1 occur
[3] = test system: U2OS; test: Multiplex assay against U2OS; conditions: human
Outline: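 Compound was added to live cells that had been stained at seeding with Hoechst33342, BioTracker Green Microtubule Cytoskeleton Dye, MitoTracker Red and Annexin V Alexa Fluor 680, and imaging followed on a CQ1 microscope at 37°C and 5% CO2. CellPathfinder machine-learning gating divided cells into Hoechst high-intensity objects or normal cells, normal cells into healthy, pyknosed or fragmented nuclei, and pyknosed cells into mitotic or apoptotic. Tubulin, mitochondrial-mass and membrane-permeability phenotypes are per cents of healthy-nucleus cells.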

[4] = 0 h, replicate number 1, timepoint 0 hours
[5] = 6 h, replicate number 1, timepoint 6 hours
[6] = 12 h, replicate number 1, timepoint 12 hours
[7] = 18 h, replicate number 1, timepoint 18 hours
[8] = 24 h, replicate number 1, timepoint 24 hours
[9] = 12 h, 1 µM, compound concentration 1 uM, replicate 1
[10] = 12 h, 1 µM, compound concentration 1 uM, replicate 2
[11] = 12 h, 10 µM, compound concentration 10 uM, replicate 1
[12] = 12 h, 10 µM, compound concentration 10 uM, replicate 2
[13] = 24 h, 1 µM, compound concentration 1 uM, replicate 1
[14] = 24 h, 1 µM, compound concentration 1 uM, replicate 2
[15] = 24 h, 10 µM, compound concentration 10 uM, replicate 1
[16] = 24 h, 10 µM, compound concentration 10 uM, replicate 2

Cc1c(Nc2ccc(S(=O)(=O)N3CCN(C)CC3)cc2F)nc2ccc(Nc3cnn(C4CC4)c3)cn2c1=O
Growth Rate [1, 4]: 0 | Growth Rate [1, 5]: 0 | Growth Rate ([1]; 6 h, replicate number 2, timepoint 6 hours): 1 | Growth Rate [1, 6]: 0 | Growth Rate ([1]; 12 h, replicate number 2, timepoint 12 hours): 1 | Growth Rate [1, 7]: 0 | Growth Rate ([1]; 18 h, replicate number 2, timepoint 18 hours): 1 | Growth Rate [1, 8]: 0 | Growth Rate ([1]; 24 h, replicate number 2, timepoint 24 hours): 1 | Growth Rate [2, 4]: 1 | Growth Rate [2, 5]: 0 | Growth Rate [2, 6]: 0 | Growth Rate [2, 7]: 0 | Growth Rate [2, 8]: 0 | Population Apoptotic (%) [3, 9]: 50% | Population Fragmented Nuclei (%) [3, 9]: 7% | Population Healthy Nuclei (%) [3, 9]: 81% | Population Hoechst High Intensity Objects (%) [3, 9]: 3% | Population Membrane Permeable-Phenotype (%) [3, 9]: 58% | Population Mitochondria Different-Phenotype (%) [3, 9]: 9% | Population Mitotic Cells (%) [3, 9]: 50% | Population Normal (%) [3, 9]: 96% | Population Pyknosed Nuclei (%) [3, 9]: 11% | Population Tubulin-Different-Phenotype (%) [3, 9]: 53% | Total Cell Count [3, 9]: 194 | Population Apoptotic (%) [3, 10]: 0% | Population Fragmented Nuclei (%) [3, 10]: 3% | Population Healthy Nuclei (%) [3, 10]: 93% | Population Hoechst High Intensity Objects (%) [3, 10]: 6% | Population Membrane Permeable-Phenotype (%) [3, 10]: 40% | Population Mitochondria Different-Phenotype (%) [3, 10]: 18% | Population Mitotic Cells (%) [3, 10]: 100% | Population Normal (%) [3, 10]: 93% | Population Pyknosed Nuclei (%) [3, 10]: 3% | Population Tubulin-Different-Phenotype (%) [3, 10]: 34% | Total Cell Count [3, 10]: 124 | Population Apoptotic (%) [3, 11]: 27% | Population Fragmented Nuclei (%) [3, 11]: 2% | Population Healthy Nuclei (%) [3, 11]: 91% | Population Hoechst High Intensity Objects (%) [3, 11]: 3% | Population Membrane Permeable-Phenotype (%) [3, 11]: 7% | Population Mitochondria Different-Phenotype (%) [3, 11]: 21% | Population Mitotic Cells (%) [3, 11]: 72% | Population Normal (%) [3, 11]: 96% | Population Pyknosed Nuclei (%) [3, 11]: 5% | Total Cell Count [3, 11]: 459 | Population Apoptotic (%) [3, 12]: 37% | Population Fragmented Nuclei (%) [3, 12]: 9% | Population Healthy Nuclei (%) [3, 12]: 82% | Population Hoechst High Intensity Objects (%) [3, 12]: 15% | Population Membrane Permeable-Phenotype (%) [3, 12]: 9% | Population Mitochondria Different-Phenotype (%) [3, 12]: 32% | Population Mitotic Cells (%) [3, 12]: 62% | Population Normal (%) [3, 12]: 84% | Population Pyknosed Nuclei (%) [3, 12]: 7% | Population Tubulin-Different-Phenotype (%) [3, 12]: 20% | Total Cell Count [3, 12]: 603 | Population Apoptotic (%) [3, 13]: 50% | Population Fragmented Nuclei (%) [3, 13]: 10% | Population Healthy Nuclei (%) [3, 13]: 80% | Population Hoechst High Intensity Objects (%) [3, 13]: 1% | Population Membrane Permeable-Phenotype (%) [3, 13]: 37% | Population Mitochondria Different-Phenotype (%) [3, 13]: 15% | Population Mitotic Cells (%) [3, 13]: 50% | Population Normal (%) [3, 13]: 98% | Population Pyknosed Nuclei (%) [3, 13]: 9% | Population Tubulin-Different-Phenotype (%) [3, 13]: 33% | Total Cell Count [3, 13]: 275 | Population Apoptotic (%) [3, 14]: 42% | Population Fragmented Nuclei (%) [3, 14]: 6% | Population Healthy Nuclei (%) [3, 14]: 87% | Population Hoechst High Intensity Objects (%) [3, 14]: 5% | Population Membrane Permeable-Phenotype (%) [3, 14]: 19% | Population Mitochondria Different-Phenotype (%) [3, 14]: 10% | Population Mitotic Cells (%) [3, 14]: 57% | Population Normal (%) [3, 14]: 94% | Population Pyknosed Nuclei (%) [3, 14]: 6% | Population Tubulin-Different-Phenotype (%) [3, 14]: 19% | Total Cell Count [3, 14]: 152 | Population Apoptotic (%) [3, 15]: 50% | Population Fragmented Nuclei (%) [3, 15]: 3% | Population Healthy Nuclei (%) [3, 15]: 91% | Population Hoechst High Intensity Objects (%) [3, 15]: 2% | Population Membrane Permeable-Phenotype (%) [3, 15]: 5% | Population Mitochondria Different-Phenotype (%) [3, 15]: 15% | Population Mitotic Cells (%) [3, 15]: 50% | Population Normal (%) [3, 15]: 97% | Population Pyknosed Nuclei (%) [3, 15]: 5% | Population Tubulin-Different-Phenotype (%) [3, 15]: 26% | Total Cell Count [3, 15]: 480 | Population Apoptotic (%) [3, 16]: 30% | Population Fragmented Nuclei (%) [3, 16]: 5% | Population Healthy Nuclei (%) [3, 16]: 85% | Population Hoechst High Intensity Objects (%) [3, 16]: 11% | Population Membrane Permeable-Phenotype (%) [3, 16]: 10% | Population Mitochondria Different-Phenotype (%) [3, 16]: 26% | Population Mitotic Cells (%) [3, 16]: 69% | Population Normal (%) [3, 16]: 88% | Population Pyknosed Nuclei (%) [3, 16]: 9% | Population Tubulin-Different-Phenotype (%) [3, 16]: 20% | Total Cell Count [3, 16]: 644
